According to ChEMBL document CHEMBL1926552, “Design and synthesis of simplified taxol analogs based on the T-Taxol bioactive conformation” (Bioorg Med Chem, 2011):
In brackets after ≈: the same amount, converted by molar mass. Activity calls are given as the source filed them. The calls are words filed in the database; no cut-off is given here.

Columns and labels:
[1] = organism: Bos taurus; test: Induction of bovine brain beta-tubulin assembly assessed as prevention of temperature-induced microtubule disassembly at 60 uM at 4 degC by absorption spectrophotometric analysis relative to control
In short: (§1)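 Bovine brain tubulin, 15 µM final, in PMEG buffer (100 mM Pipes, 1 mM MgSO4, 2 mM EGTA, 1 mM GTP, pH 6.9), equilibrated to 37 °C and baseline recorded. Ligand (15 or 60 µM) added, and assembly followed as light scattering at OD 350 nm. The sample was then cooled to 4 °C to follow disassembly. DMSO was 10% v/v final; the control had tubulin plus DMSO only.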

[2] = organism: Bos taurus; test: Induction of bovine brain alpha-tubulin assembly assessed as prevention of temperature-induced microtubule disassembly at 60 uM at 4 degC by absorption spectrophotometric analysis relative to control; in short: as §1
[3] = organism: Bos taurus; test: Induction of bovine brain beta-tubulin assembly assessed as increase in formed microtubule concentration at 60 uM at 37 degC by absorption spectrophotometric analysis relative to control; in short: as §1
[4] = organism: Bos taurus; test: Induction of bovine brain alpha-tubulin assembly assessed as increase in formed microtubule concentration at 60 uM at 37 degC by absorption spectrophotometric analysis relative to control; in short: as §1
[5] = system: A2780; test: Antiproliferative activity against human A2780 cells after 2 days by alamar blue assay; assay type: functional, cell-based; conditions: A2780, 48 h
[6] = Solubility of the compound in buffer containing 10% DMSO; assay type: physicochemical
[7] = organism: Bos taurus; test: Induction of bovine brain alpha-tubulin polymerization at 60 uM using DAPI staining-based by fluorescence assay relative to control
In short: (§2)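 Bovine brain tubulin was loaded with 5 mM GDP in PME buffer (100 mM Pipes, 1 mM MgSO4, 2 mM EGTA, pH 6.9), then gel-filtered into PMED (PME plus 0.1 mM GDP). Tubulin (8 µM, just below critical concentration) with 10 µM DAPI was equilibrated at 37 °C. Ligand (8 or 60 µM) in DMSO (10% v/v final) was added to start the reaction. Fluorescence (ex 360, em 450 nm) was read to steady state against a DMSO-only control.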

[8] = organism: Bos taurus; test: Induction of bovine brain beta-tubulin polymerization at 60 uM using DAPI staining-based by fluorescence assay relative to control; in short: as §2
[9] = organism: Bos taurus; test: Induction of bovine brain beta-tubulin polymerization at 8 uM using DAPI staining-based by fluorescence assay relative to control; in short: as §2
[10] = organism: Bos taurus; test: Induction of bovine brain alpha-tubulin polymerization at 8 uM using DAPI staining-based by fluorescence assay relative to control; in short: as §2
[11] = organism: Bos taurus; test: Induction of bovine brain beta-tubulin assembly assessed as prevention of temperature-induced microtubule disassembly at 15 uM at 4 degC by absorption spectrophotometric analysis relative to control; in short: as §1
[12] = organism: Bos taurus; test: Induction of bovine brain alpha-tubulin assembly assessed as prevention of temperature-induced microtubule disassembly at 15 uM at 4 degC by absorption spectrophotometric analysis relative to control; in short: as §1
[13] = organism: Bos taurus; test: Induction of bovine brain beta-tubulin assembly assessed as increase in formed microtubule concentration at 15 uM at 37 degC by absorption spectrophotometric analysis relative to control; in short: as §1
[14] = organism: Bos taurus; test: Induction of bovine brain alpha-tubulin assembly assessed as increase in formed microtubule concentration at 15 uM at 37 degC by absorption spectrophotometric analysis relative to control; in short: as §1

Activity [1] | Activity [2] | Activity [3] | Activity [4] | IC50 [5] [µM] | solubility [6] [µM] | Activity [7] | Activity [8] | Activity [9] | Activity [10] | Activity [11] | Activity [12] | Activity [13] | Activity [14] | SMILES
Active | Active | Active | Active | 8.3 | 60 (≈ 41.3 µg/mL) | inactive | inactive | – | – | – | – | – | – | C=CCOc1ccccc1[C@H](NC(=O)c1ccccc1)[C@@H](O)C(=O)O[C@H]1C[C@H]2[C@@H](OC(=O)c3ccccc3)c3c(cccc3OCC=C)CN2C1
Active | Active | Active | Active | 4.7 | 60 (≈ 40.4 µg/mL) | inactive | inactive | – | – | – | – | – | – | C=CCOc1cccc2c1[C@H](OC(=O)c1ccccc1)[C@@H]1C[C@H](OC(=O)[C@H](O)[C@@H](NC(=O)c3ccccc3)c3ccccc3CC=C)CN1C2
Active | Active | Active | Active | 4.5 | 60 (≈ 40.5 µg/mL) | inactive | inactive | – | – | – | – | – | – | O=C(N[C@H]1c2ccccc2OCC/C=C/COc2cccc3c2[C@H](OC(=O)c2ccccc2)[C@@H]2C[C@@H](CN2C3)OC(=O)[C@@H]1O)c1ccccc1
Active | Active | Active | Active | 4 | 60 (≈ 38.7 µg/mL) | inactive | inactive | – | – | – | – | – | – | O=C(N[C@H]1c2ccccc2C/C=C/COc2cccc3c2[C@H](OC(=O)c2ccccc2)[C@@H]2C[C@@H](CN2C3)OC(=O)[C@@H]1O)c1ccccc1
– | – | – | – | – | – | – | – | inactive | inactive | Active | Active | Active | Active | CC(=O)O[C@H]1C(=O)[C@@]2(C)[C@H]([C@H](OC(=O)c3ccccc3)[C@]3(O)C[C@H](OC(=O)[C@H](O)[C@@H](NC(=O)c4ccccc4)c4ccccc4)C(C)=C1C3(C)C)[C@]1(OC(C)=O)CO[C@@H]1C[C@@H]2O
Active | Active | Active | Active | 5.8 | 60 (≈ 42.2 µg/mL) | inactive | inactive | – | – | – | – | – | – | C=CCCOc1ccccc1[C@H](NC(=O)c1ccccc1)[C@@H](O)C(=O)O[C@H]1C[C@H]2[C@@H](OC(=O)c3ccccc3)c3c(cccc3OCC=C)CN2C1
Active | Active | Active | Active | 23.8 | 60 (≈ 40.4 µg/mL) | inactive | inactive | – | – | – | – | – | – | C=CCOc1cccc2c1[C@@H](OC(=O)c1ccccc1)[C@@H]1C[C@H](OC(=O)[C@H](O)[C@@H](NC(=O)c3ccccc3)c3ccccc3CC=C)CN1C2
Active | Active | Active | Active | 4.1 | 60 (≈ 39.6 µg/mL) | inactive | inactive | – | – | – | – | – | – | O=C(N[C@H]1c2ccccc2OC/C=C/COc2cccc3c2[C@H](OC(=O)c2ccccc2)[C@@H]2C[C@@H](CN2C3)OC(=O)[C@@H]1O)c1ccccc1
Active | Active | Active | Active | 5.1 | 60 (≈ 38.7 µg/mL) | inactive | inactive | – | – | – | – | – | – | O=C(N[C@H]1c2ccccc2C/C=C/COc2cccc3c2[C@@H](OC(=O)c2ccccc2)[C@@H]2C[C@@H](CN2C3)OC(=O)[C@@H]1O)c1ccccc1
